Activity calls are given as the source filed them. The rule behind the calls is not given here.
Columns and labels:
PBMC [1] = test: Maximal IFNalpha production in human PBMC at 10 uM; type: functional
Outline: (§1)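 Ficoll-Hypaque-isolated human PBMC were held in RPMI 1640 with 10% FBS, L-glutamine and pen/strep, 10⁶ cells/well. They were treated for 24 h with a compound dilution series going down to 10 nM. Supernatant IFN-α was read by Luminex bead assay. Data are a composite of three donors. EC₅₀ came from non-linear regression curve fit.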

PBMC [2] = test: Induction of IFNalpha production in human PBMC at 1 uM; type: functional
Outline: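 Donor PBMC from blood bank isolated over Ficoll-Hypaque and kept in RPMI 1640 with 10% FBS, L-glutamine and penicillin/streptomycin. 10⁶ cells/well were stimulated with compound at single final concentration for 24 h (37 °C, 5% CO₂). Supernatant IFN-α was measured by Luminex multicytokine bead kit. Values are a composite across several healthy donors.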

PBMC [3] = test: Induction of IFNalpha production in human PBMC; type: functional, cell-based; outline: as §1
Macrophage [4] = test: Induction of IL12 production in macrophages of TLR7 knockout mouse; type: functional, cell-based
Macrophage [5] = test: Induction of TNFalpha production in macrophages of TLR7 knockout mouse; type: functional, cell-based
Macrophage [6] = test: Induction of IL6 production in macrophages of TLR7 knockout mouse; type: functional, cell-based

SMILES	Activity (PBMC [1]) [pg/mL]	Activity (PBMC [2]) [pg/mL]	EC50 (PBMC [3]) [µM]	Activity (Macrophage [4])	Activity (Macrophage [5])	Activity (Macrophage [6])
COCCOc1nc(N)c2[nH]c(=O)n(Cc3ccccc3)c2n1	220	418	0.14	–	–	–
CCCNc1nc2c(N)nc(OCCOC)nc2n1Cc1ccccc1	–	8.8	–	–	–	–
COCCOc1nc(N)c2nc(NCCN3CCOCC3)n(Cc3ccccc3)c2n1	176	110.48	0.79	inactive	inactive	inactive
COCCOc1nc(N)c2nc(NCCO)n(Cc3ccccc3)c2n1	168	99.21	5.33	inactive	inactive	inactive
COCCOc1nc(N)c2nc(NCCc3ccccc3)n(Cc3ccccc3)c2n1	–	1.33	–	–	–	–
COCCOc1nc(N)c2nc(NN)n(Cc3ccccc3)c2n1	–	0.21	–	–	–	–
COCCOc1nc(N)c2nc(NCCCO)n(Cc3ccccc3)c2n1	206	113.18	3.2	inactive	inactive	inactive
CCCCNc1nc2c(N)nc(OCCOC)nc2n1Cc1ccccc1	–	0.73	–	–	–	–
COCCOc1nc(N)c2nc(N3CCOCC3)n(Cc3ccccc3)c2n1	–	0.41	–	–	–	–
CCOC(=O)Nc1nc2c(N)nc(OCCOC)nc2n1Cc1ccccc1	–	1.03	–	–	–	–
COCCOc1nc(N)c2nc(N)n(Cc3ccccc3)c2n1	132	–	> 10	–	–	–
CCNc1nc2c(N)nc(OCCOC)nc2n1Cc1ccccc1	141	80.3	4.42	inactive	inactive	inactive
COCCOc1nc(N)c2nc(N(CCO)CCO)n(Cc3ccccc3)c2n1	–	0.82	–	–	–	–

— ChEMBL document CHEMBL1146898, “Synthesis and immunostimulatory activity of 8-substituted amino 9-benzyladenines as potent Toll-like receptor 7 agonists” (Bioorg Med Chem Lett, 2006)
